Experimental findings from ChEMBL document CHEMBL4339227, “Stereoselective Synthesis of C-2 Alkylated Trihydroxypiperidines: Novel Pharmacological Chaperones for Gaucher Disease” (ACS Med Chem Lett, 2019) are described below.

Assay [1] is filed under the species Homo sapiens. Description: Inhibition of GCase in human leukocytes extracts at 1 mM using 4-methylumbelliferyl-beta-D-glucoside substrate incubated for 1 hr by spectrophotometry relative to untreated control. The assay is classed as cell-based. Summed up: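 Human leukocyte homogenates were used as the GCase source. Enzyme activity was measured with the test compound at 1 mM, and the result was expressed as percent inhibition.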

Assay [2] is described as follows: Inhibition of GCase in human leukocytes extracts using 4-methylumbelliferyl-beta-D-glucoside substrate incubated for 1 hr by spectrophotometry. The assay is classed as cell-based. Summed up: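 Human leukocyte homogenates were used as the GCase source. IC50 was derived from GCase activity measured across a range of inhibitor concentrations.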
For assay [3], the species on record is Homo sapiens. Put plainly: Chaperone activity at GCase N370/RecNcil mutant in human fibroblasts derived from Gaucher patient assessed as increase in GCase activity at 100 uM relative to untreated control.
The species entered for assay [4] is Homo sapiens. Put plainly: Chaperone activity at GCase N370/RecNcil mutant in human fibroblasts derived from Gaucher patient assessed as increase in GCase activity at 100 uM incubated for 4 days using 4-methylumbelliferyl-beta-D-glucoside substrate by spectrophotometry relative to untreated control.
For assay [5], the species on record is Homo sapiens. Description: Chaperone activity at GCase N370/RecNcil mutant in human fibroblasts derived from Gaucher patient assessed as increase in GCase activity at 10 nM incubated for 4 days using 4-methylumbelliferyl-beta-D-glucoside substrate by spectrophotometry relative to untreated control.
The nature of assay [6]: Competitive inhibition of GCase in human leukocytes extracts using 4-methylumbelliferyl-beta-D-glucoside substrate incubated for 1 hr by spectrophotometry. The assay is classed as cell-based.
For assay [7], the species on record is Homo sapiens. Description: Chaperone activity at GCase N370/RecNcil mutant in human fibroblasts derived from Gaucher patient assessed as increase in GCase activity at 10 uM incubated for 4 days using 4-methylumbelliferyl-beta-D-glucoside substrate by spectrophotometry relative to untreated control.
For assay [8], the species on record is Homo sapiens. Put plainly: Chaperone activity at GCase N370/RecNcil mutant in human fibroblasts derived from Gaucher patient assessed as increase in GCase activity at 50 uM incubated for 4 days using 4-methylumbelliferyl-beta-D-glucoside substrate by spectrophotometry relative to untreated control.
The species entered for assay [9] is Homo sapiens. Put plainly: Chaperone activity at GCase L444P GBA gene mutant mutant in human fibroblasts derived from Gaucher patient assessed as increase in GCase activity at 100 uM incubated for 4 days using 4-methylumbelliferyl-beta-D-glucoside substrate by spectrophotometry relative to untreated control.
For assay [10], the species on record is Homo sapiens. Put plainly: Chaperone activity at GCase N370/RecNcil mutant in human fibroblasts derived from Gaucher patient assessed as increase in GCase activity at 1 uM incubated for 4 days using 4-methylumbelliferyl-beta-D-glucoside substrate by spectrophotometry relative to untreated control.
The species entered for assay [11] is Homo sapiens. Description: Chaperone activity at GCase N370/RecNcil mutant in human fibroblasts derived from Gaucher patient assessed as increase in GCase activity at 50 nM incubated for 4 days using 4-methylumbelliferyl-beta-D-glucoside substrate by spectrophotometry relative to untreated control.
For assay [12], the species on record is Homo sapiens. Put plainly: Chaperone activity at GCase N370/RecNcil mutant in human fibroblasts derived from Gaucher patient assessed as increase in GCase activity incubated for 4 days using 4-methylumbelliferyl-beta-D-glucoside substrate by spectrophotometry relative to untreated control.

Active and inactive are the calls of the source. No cut-off for these calls is given here.

Broadly, the inhibition is the change of the read-out against control, counted positive when it falls. A lower inhibition goes with a weak effect. Broadly, the IC50 is the concentration that gives 50% inhibition. Lower therefore signals inhibition by little substance. Consider `CCCCCCCC[C@H]1[C@@H](O)[C@H](O)[C@H](O)CN1C`, for which the inhibition in [1] was 50%. In addition, the IC50 in assay [2] was above 1000 µM.
In the case of `CCCCCCCCN1C[C@@H](O)C(O)[C@H](O)C1`, the results for the fold change (FC) in [3] and in [4] were 1.25 and 1.26, respectively. Also, in assay [1], the inhibition was 98%. This molecule also showed an IC50 in [2] of 30 µM.
For `CCCCCCCC[C@@H]1NC[C@@H](O)[C@@H](O)[C@@H]1O`, the inhibition in [1] worked out at 80%. The molecule also displayed an IC50 in assay [2] of 93.5 µM. Moreover, the fold change (FC) in assay [5] stood at 1.3.
In general, Ki refers to the dissociation constant of the complex between target and ligand, obtained from inhibition or displacement. A higher Ki goes with a looser hold on the target. `CCCCCCCC[C@H]1NC[C@@H](O)[C@@H](O)[C@@H]1O`: the inhibition in assay [1] was 100%. The same molecule yielded an IC50 in assay [2] of 29.3 µM. The molecule further gave a Ki in assay [6] of 18.5 µM. The fold change (FC) in [5] is 1.4; in assay [7], 1.6; in assay [8], 1.9; in assay [9], 1.8.
With `CCCCCCCCCCCCC[C@H]1NC[C@@H](O)[C@@H](O)[C@@H]1O`, the inhibition in [1] is 98%. In assay [2], this molecule yielded an IC50 of 9 µM.
Turning to `CCCCCCCCCCCC[C@@H]1NC[C@@H](O)[C@@H](O)[C@@H]1O`, in [1], the inhibition came out at 91%. Besides, the IC50 in assay [2] was determined as 23.3 µM. Also, the fold change (FC) in assay [10] came out at 1.4.
In [1], `CCCCCCCCCCC[C@@H]1NC[C@@H](O)[C@@H](O)[C@@H]1O` registered an inhibition of 96%. The molecule further had an IC50 in assay [2] of 100 µM. In addition, the fold change (FC) in assay [11] came out at 1.3.
For the molecule `CCCCCCCCCCC[C@H]1NC[C@@H](O)[C@@H](O)[C@@H]1O`, the inhibition in assay [1] turned out to be 100%. Besides, the IC50 in assay [2] is 7 µM. In addition, the fold change (FC) in [11] stood at 1.2.
On to `CCCCCCCCCCCCC[C@@H]1NC[C@@H](O)[C@@H](O)[C@@H]1O`, for which the inhibition in [1] was determined as 88%. Also, in assay [2], half-maximal inhibition (IC50) required 160 µM. The outcome in assay [12] was inactive.
The molecule `CCCCCCCCCCCC[C@H]1NC[C@@H](O)[C@@H](O)[C@@H]1O` displayed an inhibition in assay [1] of 95%. The molecule also came in with an IC50 in [2] of 1.5 µM. The molecule further displayed a Ki in assay [6] of 3.6 µM. The fold change (FC) in assay [10] came to 1.4.
